The source made the active and inactive calls. The calls are words filed in the database; no cut-off is given here.
Tests used:
Staphylococcus aureus [1] = experiment: Potentiation of oxacillin induced antibacterial activity against Staphylococcus aureus USA100-NRS382 assessed as oxacillin MIC at 8 uM measured after 16 to 20 hrs in presence of 2% NaCl by microdilution broth method (reference value: 64 mg/L); format: functional
Staphylococcus aureus [2] = experiment: Potentiation of oxacillin induced antibacterial activity against methicillin susceptible Staphylococcus aureus ATCC29213 assessed as reduction in oxacillin MIC at 20 uM measured after 16 to 20 hrs in presence of 2% NaCl by microdilution broth method; format: functional
How it was run: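 Oxacillin MIC was measured against methicillin-susceptible strains with the adjuvant fixed at 20 μM. Potentiation was expressed as fold reduction of the oxacillin MIC relative to oxacillin alone.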

Staphylococcus aureus [3] = experiment: Potentiation of oxacillin induced antibacterial activity against Staphylococcus aureus NRS70 assessed as oxacillin MIC at 8 uM measured after 16 to 20 hrs in presence of 2% NaCl by microdilution broth method (reference value: 64 mg/L); format: functional
Staphylococcus aureus [4] = experiment: Potentiation of oxacillin induced antibacterial activity against Staphylococcus aureus MW2 NRS123 assessed as oxacillin MIC at 16 uM measured after 16 to 20 hrs in presence of 2% NaCl by microdilution broth method (reference value: 16 mg/L); format: functional
Staphylococcus aureus [5] = experiment: Potentiation of oxacillin induced antibacterial activity against Staphylococcus aureus NRS70 assessed as oxacillin MIC at 16 uM measured after 16 to 20 hrs in presence of 2% NaCl by microdilution broth method (reference value: 64 mg/L); format: functional
Staphylococcus aureus [6] = experiment: Potentiation of oxacillin induced antibacterial activity against Staphylococcus aureus MRSA252 assessed as oxacillin MIC at 20 uM measured after 16 to 20 hrs in presence of 2% NaCl by microdilution broth method (reference value: 256 mg/L); format: functional
Staphylococcus aureus [7] = experiment: Potentiation of oxacillin induced antibacterial activity against Staphylococcus aureus MRSA252 assessed as oxacillin MIC at 8 uM measured after 16 to 20 hrs in presence of 2% NaCl by microdilution broth method (reference value: 256 mg/L); format: functional
Staphylococcus aureus [8] = experiment: Potentiation of oxacillin induced antibacterial activity against Staphylococcus aureus NRS119 assessed as oxacillin MIC at 20 uM measured after 16 to 20 hrs in presence of 2% NaCl by microdilution broth method (reference value: 256 mg/L); format: functional
Staphylococcus aureus [9] = experiment: Inhibition of C-terminal His-tagged Staphylococcus aureus NCTC8325 RsbW expressed in Escherichia coli BL21 star (DE3) assessed as decrease in phosphorylation at 100 uM using RsbV as substrate measured after 20 mins in presence of [33P] gammaATP by SDS-PAGE
Staphylococcus aureus [10] = experiment: Inhibition of N-terminal His-tagged Staphylococcus aureus capA1ct/B2 expressed in Escherichia coli BL21 star (DE3) assessed as decrease in phosphorylation at 100 uM using MBP as substrate measured after 20 mins in presence of [33P] gammaATP by SDS-PAGE
Staphylococcus aureus [11] = experiment: Inhibition of recombinant […] N-terminal Stre-tagged Staphylococcus aureus NCTC8325 STK1 domain (1 to 348 residues) expressed in Escherichia coli BL21 star (DE3) assessed as decrease in phosphorylation at 100 uM using MBP as substrate measured after 20 mins in presence of [33P] gammaATP by SDS-PAGE
Staphylococcus aureus [12] = experiment: Synergistic antibacterial activity against methicillin resistant Staphylococcus aureus NRS70 assessed as fractional inhibitory concentration index in presence of oxacillin by checkerboard assay; format: functional
How it was run: (§1)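 Checkerboard combinations of the adjuvant with oxacillin were tested against MRSA strains NRS1, NRS70 and NRS384. The fractional inhibitory concentration index (FICI) was derived from the combination MICs, and each interaction was classed as synergistic or indifferent (additive).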

Staphylococcus aureus [13] = experiment: Synergistic antibacterial activity against methicillin resistant Staphylococcus aureus NRS384 assessed as fractional inhibitory concentration index in presence of oxacillin by checkerboard assay; format: functional; how it was run: as §1
Staphylococcus aureus [14] = experiment: Inhibition of N-terminal His-tagged Staphylococcus aureus NCTC8325 RsbV expressed in Escherichia coli BL21 star (DE3) assessed as decrease in phosphorylation at 100 uM measured after 20 mins in presence of [33P] gammaATP by SDS-PAGE
Staphylococcus aureus [15] = experiment: Synergistic antibacterial activity against methicillin resistant Staphylococcus aureus Mu50 NRS1 assessed as fractional inhibitory concentration index in presence of oxacillin by checkerboard assay; format: functional; how it was run: as §1
Staphylococcus aureus [16] = experiment: Inhibition of recombinant full length N-terminal Stre-tagged Staphylococcus aureus NCTC8325 STK1 expressed in Escherichia coli BL21 star (DE3) assessed as decrease in phosphorylation at 100 uM using MBP as substrate measured after 20 mins [33P] gammaATP by SDS-PAGE

Compound | MIC (Staphylococcus aureus [1]) [µg/mL] | MIC (Staphylococcus aureus [3]) [µg/mL] | MIC (Staphylococcus aureus [4]) [µg/mL] | MIC (Staphylococcus aureus [5]) [µg/mL] | MIC (Staphylococcus aureus [6]) | MIC (Staphylococcus aureus [7]) [µg/mL] | MIC (Staphylococcus aureus [8]) | fold change (FC) (Staphylococcus aureus [2]) | inhibition (Staphylococcus aureus [9]) | inhibition (Staphylococcus aureus [10]) | inhibition (Staphylococcus aureus [11]) | fractional inhibitory concentration index (FICI) (Staphylococcus aureus [12]) | fractional inhibitory concentration index (FICI) (Staphylococcus aureus [13]) | inhibition (Staphylococcus aureus [14]) | fractional inhibitory concentration index (FICI) (Staphylococcus aureus [15]) | inhibition (Staphylococcus aureus [16])
CS(=O)(=O)/C(C#N)=C/c1c(F)ccc(Cc2ccc(Cl)c(Cl)c2)c1F | 1 | 64 | 0.5 | 0.5 | 64 µg/mL | 256 | Active | 2 - 10 | – | – | – | – | – | – | – | –
CS(=O)(=O)/C(C#N)=C/c1cc(Cc2ccc(Cl)c(Cl)c2)ccc1OC(F)(F)F | 0.5 | 0.25 | 0.12 | ≤ 0.03 | Active | 2 | Active | 2 - 10 | inactive | inactive | inactive | 0.28 | 0.38 | inactive | 0.28 | inactive
CS(=O)(=O)/C(C#N)=C/c1cc(Cc2ccc(Cl)c(Cl)c2)ccc1F | 1 | 8 | 0.5 | 0.5 | 128 µg/mL | 256 | ≤ 0.03 µg/mL | 2 - 10 | – | – | – | – | – | – | – | –

More lines, main results first:

MIC (Staphylococcus aureus [1]) [µg/mL] | MIC (Staphylococcus aureus [3]) [µg/mL] | MIC (Staphylococcus aureus [4]) [µg/mL] | MIC (Staphylococcus aureus [5]) [µg/mL] | MIC (Staphylococcus aureus [6]) | MIC (Staphylococcus aureus [7]) [µg/mL] | MIC (Staphylococcus aureus [8]) | Compound | fold change (FC) (Staphylococcus aureus [2]) | inhibition (Staphylococcus aureus [9]) | inhibition (Staphylococcus aureus [10]) | inhibition (Staphylococcus aureus [11]) | fractional inhibitory concentration index (FICI) (Staphylococcus aureus [12]) | fractional inhibitory concentration index (FICI) (Staphylococcus aureus [13]) | inhibition (Staphylococcus aureus [14]) | fractional inhibitory concentration index (FICI) (Staphylococcus aureus [15]) | inhibition (Staphylococcus aureus [16])
0.5 | 4 | 0.12 | 0.03 | 2 µg/mL | 256 | 0.12 µg/mL | N#C/C(=C\c1cc(Cc2ccc(Cl)c(Cl)c2)ccc1F)S(=O)(=O)c1ccccn1 | 2 - 10 | – | – | – | – | – | – | – | –
4 | 16 | 0.5 | 2 | 128 µg/mL | 256 | 0.12 µg/mL | CS(=O)(=O)/C(C#N)=C/c1cc(-c2ccc(Cl)c(Cl)c2)ccc1F | 2 - 10 | – | – | – | – | – | – | – | –
